Tests used:
[1] = target: human serum albumin (HSA) (Homo sapiens, UniProt P02768); assay: Binding of nucleotides to human serum albumin by native ESI-FT-ICR MS
Method in brief: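 Commercial HSA buffer-exchanged five times into 10 mM NH4Ac (pH 6.0) on a 30k membrane filter. Purified HSA (3 μM) mixed with varying nucleotide concentrations in 10 mM NH4Ac and infused at 5 μL∙min−1 in native positive-mode ESI-FT-ICR MS, m/z 1000–5000, 200 scans combined. Free HSA to complex intensity ratios taken from deconvoluted 17+ to 19+ charge states; KD by nonlinear regression.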

[2] = Degradation in liver homogenate on ice and at room temperature; type: in vitro ADME, mouse; conditions: both on ice and at room temperature; Fig. 4a

Sequence of human serum albumin (HSA) (P02768 25-609): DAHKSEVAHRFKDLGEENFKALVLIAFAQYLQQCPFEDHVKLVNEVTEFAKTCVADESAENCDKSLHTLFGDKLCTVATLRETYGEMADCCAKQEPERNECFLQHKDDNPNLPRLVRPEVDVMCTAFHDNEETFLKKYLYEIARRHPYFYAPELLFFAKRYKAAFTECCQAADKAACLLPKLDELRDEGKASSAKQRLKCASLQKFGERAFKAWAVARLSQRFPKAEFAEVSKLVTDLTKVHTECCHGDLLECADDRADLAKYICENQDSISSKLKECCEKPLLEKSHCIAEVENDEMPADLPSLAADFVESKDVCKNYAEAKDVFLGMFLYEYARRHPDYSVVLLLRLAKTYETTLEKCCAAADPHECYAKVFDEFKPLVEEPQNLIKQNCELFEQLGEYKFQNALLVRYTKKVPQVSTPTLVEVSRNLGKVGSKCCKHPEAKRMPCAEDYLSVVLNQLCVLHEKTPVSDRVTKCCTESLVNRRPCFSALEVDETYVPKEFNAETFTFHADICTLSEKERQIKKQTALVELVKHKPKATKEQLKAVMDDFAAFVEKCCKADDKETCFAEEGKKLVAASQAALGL

Kd [1]	degradation in bio-sample without stabilizer [2]	Structure (SMILES)
0.471 ± 0.0238 µM	–	Nc1ncnc2c1ncn2[C@@H]1O[C@H](COP(=O)(O)OP(=O)(O)OP(=O)(O)O)[C@@H](O)[C@H]1O [ATP, Adenosine triphosphate]
–	almost completely degraded in 5 min	CCC(CC)COC(=O)[C@H](C)N[P@](=O)(OC[C@H]1O[C@@](C#N)(c2ccc3c(N)ncnn23)[C@H](O)[C@@H]1O)Oc1ccccc1 [RDV, Remdesivir]
6.79 ± 0.333 µM	–	O=c1ccn([C@@H]2O[C@H](COP(=O)(O)OP(=O)(O)OP(=O)(O)O)[C@@H](O)[C@H]2O)c(=O)[nH]1 [UTP, uridine triphosphate]
